Data set [1] can be described thus: Stability in pooled human liver microsomes assessed as compound remaining measured after 1 hr. It is filed as ADME, microsome. To be noted: read-out: Stability. (Liver microsomes are vesicles of endoplasmic reticulum, rich in cytochrome P450 enzymes.)
Data set [2] is described as follows: Stability in CD-1 mouse liver microsomes assessed as compound remaining measured after 1 hr. To be noted: read-out: Stability. In kind it is ADME, microsome.
For data set [3], the system named is Mycobacterium tuberculosis. The data set can be described thus: Anti-tubercular activity against Mycobacterium tuberculosis infected in BALB/c mouse assessed as reduction in lung colony forming units at 100 mg/kg, po administered via gavage for 5 days each week for 3 weeks measured after 1 day post last dose relative to PA-824. In kind it is functional. In a few lines:
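Mouse model of acute TB infection. Oral dosing at 100 mg/kg daily, 5 days per week, for 3 weeks. Read-out is fold reduction in lung CFU, expressed as a ratio to the fold CFU reduction from the reference nitroimidazole run alongside.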

Data set [4] in a line: Solubility in water at pH 7 after 15 mins by HPLC method. To be noted: for solubility at 0.25 h: water, pH 7. In kind it is physicochemical. In a few lines: (§1)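 Solubility measured at 20 °C by HPLC, in water (pH 7) or 0.1 M HCl (pH 1).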
The subject of data set [5] is Vero. The data set can be described thus: Cytotoxicity against African green monkey Vero cells after 72 hrs by MTS/PMS assay. In kind it is cell-based. To be noted: Chlorocebus sabaeus. The procedure, abridged: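 VERO mammalian cells exposed for 72 h. Cytotoxicity IC50 comes from a single test.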
In data set [6] the test system is Mycobacterium tuberculosis. The data set is described as follows: Anti-tubercular activity against Mycobacterium tuberculosis H37Rv ATCC 27294 after 10 days under hypoxic condition by low-oxygen recovery assay. It is filed as functional. The procedure, abridged:
(§2)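 M. tuberculosis H37Rv MIC measured in two assays: aerobic growth by MABA and hypoxic exposure by LORA. Each value is the mean of ≥2 independent determinations.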

Data set [7] has as its system Mycobacterium tuberculosis. The data set can be described thus: Anti-tubercular activity against Mycobacterium tuberculosis H37Rv ATCC 27294 after 7 days under aerobic condition by microplate alamar blue assay. In kind it is functional. In a few lines: as §2
For orientation: The colour change of resazurin is a common sign of viable cells or microbes.

The subject of data set [8] is Leishmania infantum. The data set can be described thus: Anti-parasitic activity against Leishmania infantum MHOM/MA(BE)/67 amastigotes infected in mouse primary peritoneal macrophages after 5 days by giemsa staining based microscopic method. In kind it is functional. To be noted: Leishmania infantum, MHOM/MA(BE)/67, 120 h. The procedure, abridged: (§3)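 IC50 for growth inhibition of L. infantum, T. cruzi and T. brucei parasites, or for cytotoxicity toward human lung fibroblasts (MRC-5). Values are means of two or more independent experiments.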

In data set [9] the test system is Trypanosoma cruzi. The data set is described as follows: Anti-parasitic activity against Trypanosoma cruzi Tulahuen CL2 infected in human MRC5 cells after 7 days by chlorophenol red […]-D-galactopyranoside dye based assay. In kind it is functional, cell-based. To be noted: Trypanosoma cruzi, Tulahuen CL2, MRC5, 168 h. The procedure, abridged: as §3
In data set [10] the test system is Trypanosoma brucei brucei. The data set is described as follows: Anti-parasitic activity against Trypanosoma brucei brucei Squib-427 after 72 hrs by resazurin dye based fluorescence assay. In kind it is functional. To be noted: Trypanosoma brucei, Squib-427, 72 h. In a few lines:
as §3

Data set [11] can be described thus: Cytotoxicity against human MRC5 SV2 cells after 72 hrs by resazurin dye based fluorescence assay. To be noted: Homo sapiens, MRC-5 SV2, 72 h. In kind it is cell-based. The procedure, abridged: as §3
Data set [12] in a line: Solubility in HCl at pH 1 after 15 mins by HPLC method. In kind it is physicochemical. The procedure, abridged: as §1
Where [13] appears, read: Mycobacterium tuberculosis, H37Rv ATCC 27294, 240 h, read-out: MIC.
Setting [14] is: Mycobacterium tuberculosis, H37Rv ATCC 27294, 168 h, read-out: MIC.

The solubility is the concentration that dissolves in the medium under given conditions. As a reminder, the IC50 is the concentration needed to halve the response being measured. One may read the MIC as the lowest concentration that inhibits growth of the organism.

In brackets after ≈: the same amount, converted by molar mass.

With `C[C@]1(COc2ccc(N3CCC(Oc4ccc(OC(F)(F)F)cc4)CC3)cc2)Cn2cc([N+](=O)[O-])nc2O1`, the remaining at 1 h in data set [1] turned out to be 71%; in data set [2], 87%. Further, the “fold change (FC)” value in [3] is 68.

With `O=[N+]([O-])c1cn2c(n1)OC[C@@H](COc1ccc(OC(F)(F)F)cc1)C2`, the remaining at 1 h in [1] was found to be 82%; in data set [2], 94%.

`CC1(COc2ccc(-c3ccc(OC(F)(F)F)cc3)cc2)Cn2cc([N+](=O)[O-])nc2O1` (stereo not given) came in with a solubility in data set [4] (buffer, pH 7, 0.25 h) of 0.41 µg/mL (≈ 0.942 µM). Further, the “fold change (FC)” value in [3] stood at 115.

In turn, `CC1(COCc2ccc(OC(F)(F)F)cc2)Cn2cc([N+](=O)[O-])nc2O1` (stereo not given) registered a solubility at 0.25 h in [4] of 11 µg/mL (≈ 29.5 µM). Besides, the “fold change (FC)” value in data set [3] was determined as 0.025.

Turning to `C[C@]1(COCc2ccc(OC(F)(F)F)cc2)Cn2cc([N+](=O)[O-])nc2S1`, the IC50 was 24 µM in data set [5]; above 64 µM in data set [8]; 0.57 µM in data set [9]; above 64 µM in [10]; 43 µM in data set [11]. The values for the MIC in data set [6] (setting [13]) and in data set [7] (setting [14]) were 5.8 µM (≈ 2.26 µg/mL) and 0.2 µM (≈ 0.0779 µg/mL), respectively. In addition, the remaining at 1 h in [1] was determined as 29%; in [2], 0%.

In the case of `CC1(COc2ccc(-c3ccc(OC(F)(F)F)cc3)cc2)Cn2cc([N+](=O)[O-])nc2S1` (stereo not given), the IC50 in data set [5] was above 128 µM; in [8], 45 µM; in data set [9], 0.085 µM; in data set [10], above 64 µM; in [11], above 64 µM. Moreover, the MIC in data set [6] (setting [13]) is above 128 µM; in data set [7] (setting [14]) it was 0.063 µM (≈ 0.0284 µg/mL). The compound also showed a solubility at 0.25 h in [4] of 0.25 µg/mL (≈ 0.554 µM). Besides, the figures for the remaining at 1 h in data set [1] and in data set [2] were 84% and 75%, respectively. For the same compound, the “fold change (FC)” value in data set [3] turned out to be 5.7.

For `CC1(COc2ccc(OC(F)(F)F)cc2)Cn2nc([N+](=O)[O-])nc2S1(=O)=O` (stereo not given), the IC50 was 46 µM in data set [5]; 1.3 µM in data set [8]; 1.3 µM in data set [9]; 2.1 µM in data set [10]; 0.42 µM in [11]. The MIC in [6] (setting [13]) worked out at 27 µM (≈ 11 µg/mL); in data set [7] (setting [14]) it was 2.2 µM (≈ 0.898 µg/mL).

In the case of `CC1(COc2ccc(OC(F)(F)F)cc2)Cn2nc(Br)nc2S1` (stereo not given), the half-inhibitory concentration (IC50) is 89 µM in data set [5]; above 64 µM in data set [8]; 6.2 µM in [9]; 34 µM in data set [10]; 42 µM in data set [11]. For the same compound, the MIC in [6] (setting [13]) was above 128 µM; in data set [7] (setting [14]), 24 µM (≈ 9.85 µg/mL).

For the compound `CC1(COc2ccc(OC(F)(F)F)cc2)Cn2nc([N+](=O)[O-])nc2[S+]1[O-]` (stereo not given), the IC50 in data set [5] was 98 µM; in [8] it was 0.9 µM; in data set [9] it was 1.2 µM; in [10], 3 µM; in [11] it was 0.74 µM. The MIC was found to be 90 µM (≈ 35.3 µg/mL) in data set [6] (setting [13]) and 9.3 µM (≈ 3.65 µg/mL) in [7] (setting [14]).

With `CC1(COCc2ccc(OC(F)(F)F)cc2)Cn2cc([N+](=O)[O-])nc2S1` (stereo not given), the MIC turned out to be 7.9 µM (≈ 3.08 µg/mL) in data set [6] (setting [13]) and 0.24 µM (≈ 0.0934 µg/mL) in [7] (setting [14]). In addition, the IC50 was 57 µM in data set [8], 0.67 µM in data set [9], 56 µM in data set [10] and above 64 µM in data set [11]. Moreover, the concentration in solution in data set [4] (solubility at 0.25 h) came to 2.4 µg/mL (≈ 6.16 µM).

Consider `CC1(COc2ccc(N3CCC(Oc4ccc(OC(F)(F)F)cc4)CC3)cc2)Cn2cc([N+](=O)[O-])nc2S1` (stereo not given), for which the IC50 in [5] is above 128 µM; in [8] it was 53 µM; in data set [9] it was 0.055 µM; in data set [10] it was 59 µM; in [11], above 64 µM. Moreover, the MIC in [6] (setting [13]) came out at 71 µM (≈ 39.1 µg/mL); in data set [7] (setting [14]) it was 0.073 µM (≈ 0.0402 µg/mL). Moreover, the solubility at 0.25 h worked out at 0.18 µg/mL (≈ 0.327 µM) in data set [4] and 13 µg/mL (≈ 23.6 µM) in [12].

Regarding `CC1(COc2ccc(-c3ccc(C(F)(F)F)cc3)cc2)Cn2cc([N+](=O)[O-])nc2S1` (stereo not given), the IC50 in [5] is above 128 µM; in data set [8], above 64 µM; in data set [9] it was 0.035 µM; in data set [10], 52 µM; in data set [11], above 64 µM. Further, the MIC in [6] (setting [13]) was 46 µM (≈ 20 µg/mL); in data set [7] (setting [14]) it was 0.12 µM (≈ 0.0523 µg/mL).

Take `CC1(COc2ccc(OC(F)(F)F)cc2)Cn2cc([N+](=O)[O-])nc2[S+]1[O-]` (stereo in doubt; 37): the IC50 in data set [5] is above 128 µM; in [8] it was above 64 µM; in data set [9], 2.3 µM; in data set [10], above 64 µM; in data set [11], above 64 µM. The MIC in data set [6] and in data set [7] was above 128 µM in each case.

Values taken from ChEMBL document CHEMBL4028840, “6-Nitro-2,3-dihydroimidazo[2,1-b][1,3]thiazoles: Facile synthesis and comparative appraisal against tuberculosis and neglected tropical diseases” (Bioorg Med Chem Lett, 2017).
